Source: ChEMBL document CHEMBL3526035, “Role of the intestinal peptide transporter PEPT1 in oseltamivir absorption: in vitro and in vivo studies” (Drug Metab Dispos, 2012)
Where a SMILES comes first, the peptide text is derived from it. [ ]: non-standard residue; d: D form. Sar = CNCC(=O)O

Columns and labels:
[1] = Drug uptake in CHOK1 cells at 2 uM at pH 4 to 8 after 10 mins by HPLC coupled with radiodetection analysis; assay type: ADME, cell-based, Cricetulus griseus; conditions: chinese hamster, cho-k1, pH 4, 10 min
Summary of the method: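 [3H]Gly-Sar at 2 μM in KH buffer over pH 4-8, incubated with CHO-K1 cells for 10 min at 37°C. Accumulated radioactivity in cell lysates counted and normalised to protein. Three independent experiments.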

[2] = target: T1, Solute carrier family 15 member 1 (Homo sapiens, UniProt P46059); assay: Drug uptake in CHOK1 cells expressing human PEPT1 at 2 uM after 10 mins measured per mg protein by HPLC coupled with radiodetection analysis; assay type: ADME, cell-based; conditions: cho-k1, 10 min
T1 sequence (P46059 whole entry): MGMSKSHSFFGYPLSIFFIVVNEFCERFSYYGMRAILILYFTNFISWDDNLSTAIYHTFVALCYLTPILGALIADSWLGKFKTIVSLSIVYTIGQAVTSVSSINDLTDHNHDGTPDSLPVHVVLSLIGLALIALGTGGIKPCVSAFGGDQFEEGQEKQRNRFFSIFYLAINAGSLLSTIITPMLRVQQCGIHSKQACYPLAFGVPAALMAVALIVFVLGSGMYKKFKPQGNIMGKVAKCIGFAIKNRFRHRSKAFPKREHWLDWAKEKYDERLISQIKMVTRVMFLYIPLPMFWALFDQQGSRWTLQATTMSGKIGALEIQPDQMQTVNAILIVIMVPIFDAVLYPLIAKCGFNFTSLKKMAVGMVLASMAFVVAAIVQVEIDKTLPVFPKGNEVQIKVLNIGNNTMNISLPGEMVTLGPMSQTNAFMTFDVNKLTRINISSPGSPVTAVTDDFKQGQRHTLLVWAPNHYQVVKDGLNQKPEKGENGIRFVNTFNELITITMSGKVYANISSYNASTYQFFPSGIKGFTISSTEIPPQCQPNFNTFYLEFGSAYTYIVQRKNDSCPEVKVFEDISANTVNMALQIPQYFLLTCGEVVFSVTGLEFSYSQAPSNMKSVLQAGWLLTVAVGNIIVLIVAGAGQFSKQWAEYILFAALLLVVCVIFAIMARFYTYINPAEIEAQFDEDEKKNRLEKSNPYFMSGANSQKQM
Summary of the method: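 Transporter functionality check: 2 µM [3H]Gly-Sar was incubated for 10 min at 37°C, pH 6, in KH/MES buffer with CHO-PEPT1 versus CHO-K1 cells. Intracellular radioactivity in Triton X-100 lysates was expressed as pmol/mg protein (BCA). Six independent experiments, triplicate wells.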

[3] = target: T1, Solute carrier family 15 member 1; assay: Drug uptake in CHOK1 cells expressing human PEPT1 by HPLC coupled with radiodetection analysis; assay type: ADME, cell-based; conditions: cho-k1, TDE = time-dependent effect
Summary of the method: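 Accumulation of [14C]oseltamivir or its carboxylate in CHO-PEPT1 versus CHO-K1 cells. Conditions varied: KH buffer (with MES) or Hanks' balanced salt solution, pH 5 or 6 readjusted after substrate addition, 30 s to 15 min at 37°C. Uptake was quenched with ice-cold PBS-BSA, followed by Triton X-100 lysis, scintillation counting, and BCA protein normalization. HPLC-radiodetection checked ester stability.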

[4] = Drug uptake in CHOK1 cells at 2 uM after 10 mins measured per mg protein by HPLC coupled with radiodetection analysis; assay type: ADME, cell-based, Cricetulus griseus; conditions: chinese hamster, cho-k1, 10 min
Summary of the method: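 CHO-K1 cells given 2 μM [3H]Gly-Sar in KH buffer at pH 6 for 10 min at 37°C. Ice-cold PBS-BSA quench, then washes and Triton lysis. Scintillation counts expressed as pmol/mg protein (BCA). n=6 experiments.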

Drug uptake [1]: Active
Drug uptake [2]: 182 pmol
Drug uptake [3]: tde
Drug uptake [4]: 1.1 pmol
Compound: CN(CC(=O)O)C(=O)CN [GLYCYLSARCOSINE] (H-Gly-[Sar]-OH)
